In ChEMBL document CHEMBL4765260, “Inclusion of a 5-fluorouracil moiety in nitrogenous bases derivatives as human carbonic anhydrase IX and XII inhibitors produced a targeted action against MDA-MB-231 and T47D breast cancer cells” (Eur J Med Chem, 2020):
One block for each compound: values may come before it. Activity calls are given as the source filed them. The calls are words filed in the database; no cut-off is given here.

Legend:
[1] = molecular target: T1, Carbonic anhydrase 9 (Homo sapiens, UniProt Q16790); assay: Inhibition of recombinant human CA9 pre-incubated for 15 mins measured by phenol red dye based stopped flow CO2 hydration assay
[2] = molecular target: Carbonic anhydrase 12 (Homo sapiens, UniProt O43570); assay: Inhibition of recombinant human CA12 pre-incubated for 6 hrs measured by phenol red dye based stopped flow CO2 hydration assay
In short: (§1)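 Stopped-flow CO2 hydration at 0.2 mM phenol red (557 nm) in 20 mM Hepes pH 7.5 with 20 mM Na2SO4, initial rates followed for 10–100 s. CO2 1.7–17 mM; ≥6 traces of the first 5–10% of reaction per inhibitor; uncatalysed rate subtracted. Inhibitor diluted in assay buffer down to 0.01 nM, preincubated with enzyme 6 h at room temperature. Values are means of 3 assays.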

[3] = molecular target: Carbonic anhydrase 2 (Homo sapiens, UniProt P00918); assay: Inhibition of recombinant human CA2 pre-incubated for 6 hrs measured by phenol red dye based stopped flow CO2 hydration assay; in short: as §1
[4] = molecular target: Carbonic anhydrase 1 (Homo sapiens, UniProt P00915); assay: Inhibition of recombinant human CA1 pre-incubated for 6 hrs measured by phenol red dye based stopped flow CO2 hydration assay; in short: as §1
[5] = molecular target: T1, Carbonic anhydrase 9; assay: Inhibition of recombinant human CA9 pre-incubated for 6 hrs measured by phenol red dye based stopped flow CO2 hydration assay; in short: as §1
[6] = tested on: HL-60; assay: Antiproliferative activity against human HL-60 cells assessed as cell viability measured after 72 hrs by SRB assay; type: functional, cell-based
In short: (§2)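 SRB colorimetric assay on ATCC-sourced cell lines kept in RPMI or DMEM with 10% heat-inactivated FBS, penicillin 100 units/mL and streptomycin at 37 °C in humidified 5% CO2. Preliminary screen: each compound tested in triplicate at two fixed concentrations (10 and 100). Read-out is percent cell viability.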

[7] = tested on: SK-OV-3; assay: Antiproliferative activity against human SK-OV-3 cells assessed as cell viability measured after 72 hrs by SRB assay; type: functional, cell-based; in short: as §2
[8] = tested on: COLO 205; assay: Antiproliferative activity against human COLO 205 cells assessed as cell viability measured after 72 hrs by SRB assay; type: functional, cell-based; in short: as §2
[9] = tested on: MCF7; assay: Antiproliferative activity against human MCF7 cells assessed as cell viability measured after 72 hrs by SRB assay; type: functional, cell-based; in short: as §2
[10] = tested on: MDA-MB-231; assay: cells; settings: Homo sapiens, MDA-MB-231, 72 h
[11] = tested on: T47D; assay: Antiproliferative activity against human T47D cells assessed as cell viability measured after 72 hrs by SRB assay; type: functional, cell-based; in short: as §2
[12] = tested on: HeLa; assay: Antiproliferative activity against human HeLa cells assessed as cell viability measured after 72 hrs by SRB assay; type: functional, cell-based; in short: as §2
[13] = tested on: A549; assay: Antiproliferative activity against human A549 cells assessed as cell viability measured after 72 hrs by SRB assay; type: functional, cell-based; in short: as §2
[14] = tested on: T47D; assay: cells; settings: Homo sapiens, 72 h
[15] = tested on: MDA-MB-231; assay: Antiproliferative activity against human MDA-MB-231 cells assessed as cell viability measured after 72 hrs by SRB assay; type: functional, cell-based; in short: as §2
[16] = tested on: T47D; assay: Induction of apoptosis in human T47D cells assessed as necrotic cells at […] uM measured after 24 hrs by Annexin V-FITC stain based flow cytometry method (reference value: 1.91%); type: functional
[17] = tested on: T47D; assay: Induction of cell cycle arrest in human T47D cells assessed as accumulation of cells in G2/M phase at […] uM measured after 24 hrs by DNA flow cytometry assay (reference value: 16.59%); type: functional
[18] = tested on: T47D; assay: Induction of apoptosis in human T47D cells assessed as early apoptotic cells at […] uM measured after 24 hrs by Annexin V-FITC stain based flow cytometry method (reference value: 0.39%); type: functional
[19] = tested on: T47D; assay: Induction of cell cycle arrest in human T47D cells assessed as accumulation of cells in sub-G1 phase at […] uM measured after 24 hrs by DNA flow cytometry assay (reference value: 2.41%); type: functional
[20] = tested on: T47D; assay: Induction of apoptosis in human T47D cells assessed as late apoptotic cells at […] uM measured after 24 hrs by Annexin V-FITC stain based flow cytometry method (reference value: 0.17%); type: functional
[21] = tested on: T47D; assay: Induction of apoptosis in human T47D cells assessed as viable cells at […] uM measured after 24 hrs by Annexin V-FITC stain based flow cytometry method; type: functional, cell-based; settings: dose 2.45 µM
[22] = tested on: T47D; assay: Induction of apoptosis in human T47D cells assessed as viable cells at […] uM measured after 24 hrs by Annexin V-FITC stain based flow cytometry method relative to control; type: functional, cell-based; settings: dose 7.56 µM

Sequence of Carbonic anhydrase 12 (O43570 whole entry): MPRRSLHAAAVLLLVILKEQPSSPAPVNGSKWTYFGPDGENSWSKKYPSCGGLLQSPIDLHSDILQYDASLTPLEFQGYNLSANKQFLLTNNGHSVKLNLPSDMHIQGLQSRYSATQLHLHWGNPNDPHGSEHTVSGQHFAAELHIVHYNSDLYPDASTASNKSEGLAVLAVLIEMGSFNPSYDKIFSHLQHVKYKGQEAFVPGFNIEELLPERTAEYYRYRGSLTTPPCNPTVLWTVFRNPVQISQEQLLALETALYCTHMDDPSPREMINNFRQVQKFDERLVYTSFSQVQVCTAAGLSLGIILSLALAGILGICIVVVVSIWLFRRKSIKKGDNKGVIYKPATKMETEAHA
Sequence of Carbonic anhydrase 1 (P00915 whole entry): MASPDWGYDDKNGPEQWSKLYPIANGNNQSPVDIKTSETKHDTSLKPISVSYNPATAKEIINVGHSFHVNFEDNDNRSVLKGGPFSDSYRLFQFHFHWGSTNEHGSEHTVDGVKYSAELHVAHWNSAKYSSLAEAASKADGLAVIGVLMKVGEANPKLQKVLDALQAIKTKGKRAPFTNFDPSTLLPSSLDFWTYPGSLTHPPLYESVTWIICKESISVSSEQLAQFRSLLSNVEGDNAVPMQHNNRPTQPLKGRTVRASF

Structure (SMILES): O=C(Cn1cc(F)c(=O)[nH]c1=O)Oc1ccc2ccc(=O)oc2c1
Ki [2]: 14.4 nM
Ki [3]: > 10000 nM
Ki [4]: > 10000 nM
Ki [5]: 36.8 nM

Structure (SMILES): NS(=O)(=O)c1ccc(-n2cc(Cn3cc(F)c(=O)[nH]c3=O)nn2)c(Br)c1
Ki [1]: 3.8 nM

Structure (SMILES): NS(=O)(=O)c1ccc(-n2cc(Cn3cc(F)c(=O)[nH]c3=O)nn2)c(Cl)c1
Ki [1]: 11.2 nM

Structure (SMILES): NS(=O)(=O)c1ccc(NC(=O)Cn2cc(F)c(=O)[nH]c2=O)cc1
Ki [1]: 4.8 nM

Structure (SMILES): NS(=O)(=O)c1ccc(-n2cc(Cn3cc(F)c(=O)[nH]c3=O)nn2)cc1
growth inhibition (GI) [6]: inactive
Ki [1]: 0.47 nM
growth inhibition (GI) [7]: inactive
growth inhibition (GI) [8]: inactive
growth inhibition (GI) [9]: inactive
IC50 [10]: 22800 nM
growth inhibition (GI) [11]: Active
growth inhibition (GI) [12]: inactive
growth inhibition (GI) [13]: inactive
IC50 [14]: 33500 nM
growth inhibition (GI) [15]: Active

Structure (SMILES): Cc1cc(=O)oc2cc(NC(=O)Cn3cc(F)c(=O)[nH]c3=O)ccc12
growth inhibition (GI) [6]: inactive
growth inhibition (GI) [7]: inactive
Ki [2]: 23.2 nM
growth inhibition (GI) [8]: inactive
Ki [3]: > 10000 nM
growth inhibition (GI) [9]: inactive
IC50 [10]: 32000 nM
growth inhibition (GI) [11]: Active
growth inhibition (GI) [12]: inactive
Ki [4]: > 10000 nM
growth inhibition (GI) [13]: inactive
Ki [5]: 16.5 nM
IC50 [14]: 13200 nM
growth inhibition (GI) [15]: Active

Structure (SMILES): NS(=O)(=O)c1cccc(NC(=O)Cn2cc(F)c(=O)[nH]c2=O)c1
Ki [1]: 44.7 nM

Structure (SMILES): NS(=O)(=O)c1cccc(-n2cc(Cn3cc(F)c(=O)[nH]c3=O)nn2)c1
Ki [1]: 105 nM

Structure (SMILES): NS(=O)(=O)c1ccc(O)c(NC(=O)Cn2cc(F)c(=O)[nH]c2=O)c1
growth inhibition (GI) [6]: inactive
Activity ([16]; 7.56 µM): 1.36%
Ki [1]: 453 nM
growth inhibition (GI) [7]: inactive
growth inhibition (GI) [8]: inactive
growth inhibition (GI) [9]: inactive
Activity ([17]; 7.56 µM): 26.83%
IC50 [10]: 25500 nM
growth inhibition (GI) [11]: Active
growth inhibition (GI) [12]: inactive
growth inhibition (GI) [13]: inactive
IC50 [14]: 7560 nM
Activity ([18]; 7.56 µM): 3.59%
Activity ([19]; 7.56 µM): 12.72%
Activity ([20]; 7.56 µM): 9.62%
Activity [22]: Active
growth inhibition (GI) [15]: Active

Structure (SMILES): Cc1cc(=O)oc2cc(-n3cc(Cn4cc(F)c(=O)[nH]c4=O)nn3)ccc12
Ki [2]: 408 nM
Ki [3]: > 10000 nM
Ki [4]: > 10000 nM
Ki [5]: 173 nM

Structure (SMILES): NS(=O)(=O)c1ccc(CNC(=O)Cn2cc(F)c(=O)[nH]c2=O)cc1
Ki [1]: 29.2 nM

More lines, main results first:

Ki [1]: 3.5 nM
Structure (SMILES): NS(=O)(=O)c1ccc(CCN(Cc2ccccc2)C(=O)Cn2cc(F)c(=O)[nH]c2=O)cc1

Ki [1]: 24.8 nM
Structure (SMILES): NS(=O)(=O)c1ccc(CCNC(=O)Cn2cc(F)c(=O)[nH]c2=O)cc1

Ki [1]: 1.9 nM
IC50 [10]: 6860 nM
IC50 [14]: 2450 nM
Structure (SMILES): COc1ccc(CN(CCc2ccc(S(N)(=O)=O)cc2)C(=O)Cn2cc(F)c(=O)[nH]c2=O)cc1
growth inhibition (GI) [6]: inactive
Activity ([16]; 2.45 µM): 2.51%
growth inhibition (GI) [7]: inactive
growth inhibition (GI) [8]: inactive
growth inhibition (GI) [9]: inactive
Activity ([17]; 2.45 µM): 35.47%
growth inhibition (GI) [11]: Active
growth inhibition (GI) [12]: inactive
growth inhibition (GI) [13]: inactive
Activity ([18]; 2.45 µM): 7.31%
Activity ([19]; 2.45 µM): 18.04%
Activity ([20]; 2.45 µM): 12.19%
Activity [21]: Active
growth inhibition (GI) [15]: Active

Ki [1]: 4.2 nM
IC50 [10]: 40900 nM
IC50 [14]: 18900 nM
Structure (SMILES): NS(=O)(=O)c1ccc(CCN(Cc2ccc(Cl)cc2)C(=O)Cn2cc(F)c(=O)[nH]c2=O)cc1
growth inhibition (GI) [6]: inactive
growth inhibition (GI) [7]: inactive
growth inhibition (GI) [8]: inactive
growth inhibition (GI) [9]: inactive
growth inhibition (GI) [11]: Active
growth inhibition (GI) [12]: inactive
growth inhibition (GI) [13]: inactive
growth inhibition (GI) [15]: Active

Ki [1]: 11.8 nM
Structure (SMILES): NS(=O)(=O)c1ccc(CCN(Cc2ccc(F)cc2)C(=O)Cn2cc(F)c(=O)[nH]c2=O)cc1

Ki [1]: 26.8 nM
Structure (SMILES): CN(C)c1ccc(CN(CCc2ccc(S(N)(=O)=O)cc2)C(=O)Cn2cc(F)c(=O)[nH]c2=O)cc1

Ki [1]: 4.9 nM
Structure (SMILES): N#Cc1ccc(CN(CCc2ccc(S(N)(=O)=O)cc2)C(=O)Cn2cc(F)c(=O)[nH]c2=O)cc1
